Source: PubChem BioAssay (The Scripps Research Institute Molecular Screening Center)
CHRM5 antagonist: antagonists of human muscarinic M5 receptor (CHRM5). P08912. CHO-hM5 cells, Fluo-8 calcium fluorescence, ACh EC80. inhibition, % at 3 µM. hit rate 0.59% among 360,000;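 active means inhibition above a per-plate cutoff, the mean of that plate's test compounds plus 3 SD, cut at about 27% in these data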;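 further: 0% = acetylcholine EC80 with DMSO and 100% = DMSO without agonist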
Target sequence (P08912 whole entry, looked up): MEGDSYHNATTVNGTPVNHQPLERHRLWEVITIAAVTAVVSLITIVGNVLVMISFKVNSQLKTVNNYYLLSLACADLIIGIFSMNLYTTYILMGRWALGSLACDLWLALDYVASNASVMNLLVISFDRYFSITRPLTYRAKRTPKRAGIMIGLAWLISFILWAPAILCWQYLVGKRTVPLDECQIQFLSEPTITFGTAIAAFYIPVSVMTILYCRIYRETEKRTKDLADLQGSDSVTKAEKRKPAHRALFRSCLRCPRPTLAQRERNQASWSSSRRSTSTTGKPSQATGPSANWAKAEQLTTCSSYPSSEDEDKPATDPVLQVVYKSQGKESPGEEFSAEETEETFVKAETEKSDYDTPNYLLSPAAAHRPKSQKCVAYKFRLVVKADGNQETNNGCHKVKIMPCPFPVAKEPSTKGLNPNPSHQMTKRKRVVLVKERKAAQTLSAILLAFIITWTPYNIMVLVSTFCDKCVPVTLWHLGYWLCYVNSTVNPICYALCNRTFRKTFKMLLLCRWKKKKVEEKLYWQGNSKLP
CHRM5 agonist: agonists of human muscarinic M5 receptor (CHRM5). hit rate 0.19% among 360,000. AID 624037. P08912. CHO-K1 hM5 cells, Fluo-8 calcium fluorescence; 0% DMSO wells, 100% maximal acetylcholine response. activation, % at 3 µM;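 active means activation above the run's mean over test compounds plus 3 SD, cut at about 23% in these data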;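 further: signal is peak over basal fluorescence ratio across the kinetic read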
M5 PAM: potentiates acetylcholine response at human M5 receptor; P08912; CHO-K1 hM5, Fluo-8 calcium, ACh EC20 PAM; 0% = ACh EC20, 100% = ACh EC100; activation, % at 3 µM; hit rate 0.3% among 360,000; AID 624038;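 active means activation above the run cutoff, the mean activation of all test compounds plus 3 SD, cut at about 18% in these data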
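System – CHO-K1 hM5 cells · Compound – 3 µM, single dose · Incubation – compound preincubation 140 s before EC20 acetylcholine addition · Technique – Fluo-8 calcium fluorescence · Measure – Max/basal fluorescence ratio as % of EC20–EC100 ACh window · Benchmarks – low control EC20 acetylcholine (0%), high control EC100 acetylcholine (100%) · Replication – singlicate, one well per test compound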
CHRM4 antagonist: antagonists of human muscarinic M4 receptor (CHRM4); P08173; CHO-hM4 cells, ACh EC80, Fluo-8 calcium fluorescence; inhibition, % at 3 µM; hit rate 0.73% among 360,000; AID 624125;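 active means inhibition above its plate's cutoff, the mean inhibition of sample wells plus 3 SD, cut at about 27% in these data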;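 further: 0% = acetylcholine EC80 with DMSO and 100% = DMSO without agonist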
CHRM4 PAM: positive allosteric modulators of human muscarinic M4 receptor. P08173. CHO-K1 hM4/Gqi5, Fluo-8 calcium fluorescence, ACh EC20; 0% = ACh EC20, 100% = maximal ACh. activation, % at 3 µM. hit rate 0.4% among 360,000. AID 624126;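 active means activation above its plate's cutoff, the mean activation of sample wells plus 3 SD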
M4 ag: agonists of human muscarinic M4 receptor (CHRM4). P08173. activation, % at 3 µM. hit rate 0.14% among 360,000. AID 624127. CHO-K1 hM4/Gqi5, Fluo-8 calcium fluorescence; vehicle 0%, full acetylcholine response 100%;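 active means activation above the run mean over all test wells plus 3 SD, cut at about 32% in these data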;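 further: peak over basal fluorescence ratio per well then scaled between controls; 0% = DMSO wells and 100% = acetylcholine at EC100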
* hit, by the source's call. A selection: hits, their analogues and other compounds. The true share with any hit is near 1.8%.

SMILES	CHRM5 antagonist	CHRM5 agonist	M5 PAM	CHRM4 antagonist	CHRM4 PAM	M4 ag
CCCCN(C(=O)C(C)N1C(=O)c2ccccc2C1=O)c1c(N)n(CCCC)c(=O)[nH]c1=O (stereo not drawn)	4	1	-3	4	7	0
CSc1ccccc1NC(=S)NCc1ccc(Cl)cc1	8	-5	-3	3	-1	2
CC1Cc2nc(SCC(=O)NCc3ccccc3)n(Cc3ccccc3)c(=O)c2S1 (stereo not drawn)	-4	-4	-6	38*	-16	4
Oc1ccc(C[C@@H]2CNCCN2CCc2cc(C(F)(F)F)cc(C(F)(F)F)c2)cc1	-1	8	15	15	25*	6
CN(C)C(CNC(=O)c1cccc(S(=O)(=O)NCc2ccccc2)c1)c1ccco1 (stereo not drawn)	1	-2	4	-10	1	3
O=C(N/N=C/c1c(Nc2cccc(C(F)(F)F)c2)nc2ccccn2c1=O)c1ccccc1[N+](=O)[O-]	-4	3	3	-9	1	0
Cc1ccc(CN2CCNC(=O)C2CC(=O)NC2CCCCCC2)cc1 (stereo not drawn)	15	-5	0	0	2	0
N#CCCN1CCN(CCC#N)C1=S	8	30*	-7	-10	0	1
CCc1nc2c(OCc3cccc(OC)c3)cccn2c1N(C)C(=O)c1ccccc1F	11	-2	-7	-4	-1	1
CCC(C(=O)NCc1cccs1)n1nc(C)n2c(cc3occc32)c1=O (stereo not drawn)	-29	1	26*	-5	13	1
CSc1ccccc1NC(=O)CN(C)CC(=O)c1c(C)[nH]c2ccccc12	-2	4	-5	-4	2	9
COc1ccc(C(c2nnnn2-c2ccc3c(c2)OCCO3)N2CCN(C/C=C/c3ccccc3)CC2)cc1 (stereo not drawn)	67*	-6	-22	35*	-16	3
COc1ccc(N2C(=O)c3cccc4c(N(C)CCO)ccc(c34)C2=O)cc1	7	24*	-9	1	1	7
Cc1ccccc1-n1nc2c(c1NC(=O)C1CC1)CS(=O)(=O)C2	-1	0	-1	-13	1	1
CCN(CC)S(=O)(=O)c1ccc(C(=O)Nc2c3c(nn2C(C)(C)C)CS(=O)(=O)C3)cc1	-1	-2	2	27*	10	2
O=C(NCc1ccccc1)NC(=O)c1ccc(Cl)cc1	-8	0	19*	-7	1	0
O=C1N=c2ccccc2=C1c1sc(NS(=O)(=O)Cc2ccccc2)nc1O	2	0	4	5	-10	0
Cc1cc(C)cc(N(CCC#N)C(=O)CSC2=Nc3ccccc3C3CC=NN23)c1 (stereo not drawn)	-3	24*	13	5	-5	9
Cc1nc2ccccc2cc1C(=O)N(C)Cc1ccccc1	20	0	-9	1	-6	2
CCCn1c(=S)[nH]c2cc(C(=O)NCC3CCCO3)ccc2c1=O (stereo not drawn)	4	4	-5	7	-2	4
Cc1nn(-c2nc3ccccc3s2)c(C)c1Oc1ccccc1O	0	3	-8	32*	-30	37*
O=C(O)CC(SCC(=O)Nc1ccc(S(=O)(=O)N2CCCC2)cc1)C(=O)O (stereo not drawn)	-3	-6	-5	-19	7	-1
Cc1cccnc1CN1CCN(Cc2nc(C(c3ccccc3)c3ccccc3)no2)CC1	9	-19	-36	36*	-55	1
Cc1noc(C)c1CC(=O)Nc1ccc2c(c1)OCO2	-3	4	-1	3	7	2
CNC(=O)c1c(NC(=O)CCS(=O)(=O)c2ccc(C)cc2)sc2c1CCN(C(=O)OC)C2	6	-2	1	-5	4	0
SMILES	CHRM5 antagonist	CHRM5 agonist	M5 PAM	CHRM4 antagonist	CHRM4 PAM	M4 ag
COc1cccc(C2Nc3ccccc3C(=O)N2Cc2ccccc2)c1 (stereo not drawn)	28*	-6	28*	24	8	7
CS(=O)(=O)Nc1ccc(-c2cnc3cccnn23)cc1	-3	2	0	-9	1	1
OC(c1ccc(F)c(F)c1)c1nc(-c2ccccc2)cs1 (stereo not drawn)	-1	0	-2	-1	2	1
COc1ccc(N2CCN(C(=O)CNC(=O)c3ccco3)CC2)cc1	10	-3	-3	-5	3	2
COc1cc(C2(C)SCCCS2)cc(OC)c1OC	-8	-1	3	-11	1	1
COc1cccc(C(=O)NCCSCc2c(F)cccc2Cl)c1	-3	-13	10	-12	-2	6
CSc1nc(N)nc2c1ncn2C1OC(CO)C(O)C1O (stereo not drawn)	33*	-2	-6	5	3	0
CCCc1nc2c(C)cc(Br)cn2c1Cc1ccc(C)cc1	-2	-5	2	-23	-1	-3
Cc1ccc2nc(SCC(=O)N3CCC(Cc4ccccc4)CC3)nc(=O)n2c1	5	-3	-18	-7	-15	35*
Cc1cc(/C=N/NC(=O)c2cc3ccccc3o2)c(C)n1C	17	-4	-14	4	-10	15
CCCCNC(=O)CN1C(=O)CSc2ccc(S(=O)(=O)N3CCOCC3)cc21	4	1	-2	7	-2	0
O=C(Oc1ccc(Br)cc1C(=S)N1CCCC1)c1ccccc1Cl	-17	-7	20*	2	6	0
COC(=O)c1sc2nc(C)c([N+](=O)[O-])c(C)c2c1N	-7	-4	4	18	46*	16
CCN1C(=O)[C@H]2[C@@H](c3ccc(-c4ccc(C(C)=O)cc4)cc3)N[C@@](Cc3ccccc3)(C(=O)OC)[C@H]2C1=O	-2	-1	-4	-11	24*	2
CCCCS(=O)(=O)N1CCN(S(=O)(=O)c2cccs2)CC1	3	-4	-3	-4	0	2
CCCC(=O)n1nc(-c2cccnc2)nc1NCc1ccccc1	4	-1	-2	-6	-4	0
CCOC(=O)c1sc(=S)n(-c2ccccc2Cl)c1SC	23	-7	-27	54*	-16	-1
